ChEMBL document CHEMBL4425094, “Novel Benzo[a]quinolizidine Analogs Induce Cancer Cell Death through Paraptosis and Apoptosis” (J Med Chem, 2016)
pIC50: −log10 of the molar value. Activity calls are given as the source filed them. The calls are words filed in the database; no cut-off is given here.

Experiments:
PC-3 [1] = assay: Induction of autophagy in human PC3 cells transfected with mRFP-GFP-LC3 assessed as LC3 granulation of LC3 at 0.5 uM after 8 hrs by fluorescence microscopic analysis; format: functional, cell-based
In short: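 PC3 cells transfected with an mRFP-GFP-LC3 reporter plasmid, then treated 8 h with 1 μM test agent or 0.5 μM rapamycin (autophagy inducer). Imaged by confocal fluorescence microscopy: yellow puncta (overlapping red/green) scored as autophagosomes, red-only puncta as autolysosomes, since GFP is quenched in acidic lysosomes.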

PC-3 [2] = assay: Induction of morphological changes in human PC3 cells assessed as formation of massive cytoplasmic vacuoles at 1 uM after 12 hrs by confocal microscopic analysis; format: functional, cell-based
[3] = Toxicity in athymic Balb/c mouse assessed as body weight loss at 15 mg/kg, ip administered every 2 days for 18 days; format: organism-based; conditions: in vivo
In short: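 Male athymic BALB/c-nu mice bearing subcutaneous PC3M-luc-C6 xenografts, n = 5 per group. Dosing was 15 mg/kg i.p. every 2 days for 18 days versus placebo and docetaxel 15 mg/kg groups. Body weight was recorded over the treatment period.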

PC-3M [4] = assay: Antitumor activity against human PC3M-lluc-C6 cells xenografted in athymic Balb/c mouse assessed as decrease in tumor burden by measuring photon intensity at 15 mg/kg, ip measured on day 9 by bioluminescence method (reference value: 6.501 x 10^9 photons/s/cm2); format: functional
DU-145 = assay: Cytotoxicity against human DU145 cells assessed as cell growth inhibition after 24 hrs by MTT assay; format: functional, cell-based; conditions: DU-145, 24 h
In short: (§1)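 Cells seeded 24 h in RPMI 1640 + 10% FBS. RWPE-1 was kept in K-SFM with bovine pituitary extract and EGF. Cells then exposed to compounds for 24 h at 37 °C, 5% CO2, with DMSO vehicle and docetaxel as positive control. MTT added for 4 h, absorbance read at 570 nm. Triplicate runs, IC50 reported as mean of three experiments.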

PC-3 [5] = assay: Cytotoxicity against human PC3 cells assessed as cell growth inhibition after 24 hrs by MTT assay; format: functional, cell-based; conditions: PC-3, 24 h; in short: as §1
MDA-MB-231 = assay: Cytotoxicity against human MDA-MB-231 cells assessed as cell growth inhibition after 24 hrs by MTT assay; format: functional, cell-based; conditions: MDA-MB-231, 24 h; in short: as §1
HeLa = assay: Cytotoxicity against human HeLa cells assessed as cell growth inhibition after 24 hrs by MTT assay; format: functional, cell-based; in short: as §1
K562 = assay: Cytotoxicity against human K562 cells assessed as cell growth inhibition after 24 hrs by MTT assay; format: functional, cell-based; conditions: K562, 24 h; in short: as §1
MCF7 = assay: Cytotoxicity against human MCF7 cells assessed as cell growth inhibition after 24 hrs by MTT assay; format: functional, cell-based; conditions: MCF7, 24 h; in short: as §1
PC-3M [6] = assay: Antitumor activity against human PC3M-lluc-C6 cells xenografted in athymic Balb/c mouse assessed as tumor growth inhibition at 15 mg/kg, ip administered every 2 days measured on day 18; format: functional; conditions: read-out: TGI
RWPE-1 = assay: Cytotoxicity against human RWPE1 cells assessed as cell growth inhibition after 24 hrs by MTT assay; format: cell-based; conditions: RWPE-1, 24 h; in short: as §1
PC-3M [7] = assay: Antitumor activity against human PC3M-lluc-C6 cells xenografted in athymic Balb/c mouse assessed as decrease in tumor burden by measuring photon intensity at 15 mg/kg, ip measured on day 18 by bioluminescence method (reference value: 2.332 x 10^10 photons/s/cm2); format: functional

Row | Compound | Activity (PC-3 [1]) | Activity (PC-3 [2]) | Activity [3] [g] | Activity (PC-3M [4]) [×10⁹ /s/cm2] | pIC50 (DU-145) | pIC50 (PC-3 [5]) | pIC50 (MDA-MB-231) | pIC50 (HeLa) | pIC50 (K562) | pIC50 (MCF7) | inhibition in vivo at 15 mg/kg (PC-3M [6]) [%] | pIC50 (RWPE-1) | Activity (PC-3M [7]) [×10⁹ /s/cm2]
1 | CO[C@H]1C[C@@H]2CC[C@@H](C)[C@@](O)(O2)C(=O)C(=O)N2CCCC[C@H]2C(=O)O[C@H]([C@H](C)C[C@@H]2CC[C@@H](O)[C@H](OC)C2)CC(=O)[C@H](C)/C=C(\C)[C@@H](O)[C@@H](OC)C(=O)[C@H](C)C[C@H](C)/C=C/C=C/C=C/1C | Active |  |  |  |  |  |  |  |  |  |  |  | 
2 | CC(=O)O[C@@]12CO[C@@H]1C[C@H](O)[C@@]1(C)C(=O)[C@H](O)C3=C(C)[C@@H](OC(=O)[C@H](O)[C@@H](NC(=O)OC(C)(C)C)c4ccccc4)C[C@@](O)([C@@H](OC(=O)c4ccccc4)[C@H]21)C3(C)C [DOCETAXEL ANHYDROUS] |  | inactive | 13.3 | 3.513 | 7.59 | 7.89 | 7.49 | 7.21 | 7.41 | 7.66 | 92 | 5.76 | 1.92
